Type in all cases: functional, cell-based
Experiment [1] has as its target T1, Toll-like receptor 9 (Mus musculus) (UniProt Q9EQU3).
T1 sequence (whole entry): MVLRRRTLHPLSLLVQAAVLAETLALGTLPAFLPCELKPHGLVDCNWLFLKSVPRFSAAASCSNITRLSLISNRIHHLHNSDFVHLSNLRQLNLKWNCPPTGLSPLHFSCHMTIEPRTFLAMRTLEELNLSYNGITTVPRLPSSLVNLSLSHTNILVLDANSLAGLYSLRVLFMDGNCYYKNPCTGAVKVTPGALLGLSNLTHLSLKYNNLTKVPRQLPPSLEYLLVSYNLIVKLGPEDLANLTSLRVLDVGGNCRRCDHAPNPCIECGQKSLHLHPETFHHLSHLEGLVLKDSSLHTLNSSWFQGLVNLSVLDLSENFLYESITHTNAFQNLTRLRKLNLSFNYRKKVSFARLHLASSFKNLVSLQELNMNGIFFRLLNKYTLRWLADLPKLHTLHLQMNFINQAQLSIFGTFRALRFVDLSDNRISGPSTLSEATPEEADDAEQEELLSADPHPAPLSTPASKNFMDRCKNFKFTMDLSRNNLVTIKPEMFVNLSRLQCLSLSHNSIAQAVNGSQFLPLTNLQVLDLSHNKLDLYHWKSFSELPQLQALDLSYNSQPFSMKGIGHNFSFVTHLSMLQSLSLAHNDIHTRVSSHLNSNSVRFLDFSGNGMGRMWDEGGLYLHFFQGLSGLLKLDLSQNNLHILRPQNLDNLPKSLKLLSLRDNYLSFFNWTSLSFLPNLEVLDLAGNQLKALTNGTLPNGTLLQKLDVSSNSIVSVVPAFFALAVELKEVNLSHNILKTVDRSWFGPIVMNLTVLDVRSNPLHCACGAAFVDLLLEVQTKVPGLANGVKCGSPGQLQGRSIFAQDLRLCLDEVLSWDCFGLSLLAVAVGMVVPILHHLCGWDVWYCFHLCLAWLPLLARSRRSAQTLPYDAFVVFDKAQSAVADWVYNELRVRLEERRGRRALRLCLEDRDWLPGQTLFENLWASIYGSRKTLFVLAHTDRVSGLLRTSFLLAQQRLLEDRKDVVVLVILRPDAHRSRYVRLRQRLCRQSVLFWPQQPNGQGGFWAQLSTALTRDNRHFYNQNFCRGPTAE
Briefly: Agonist activity at mouse TLR9 expressed in HEK293 cells assessed as activation of NF-kappaB at 10 ug/mL by SEAP reporter gene assay. The procedure, abridged:
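HEK293 cells stably expressing mouse TLR9 were transiently transfected with a SEAP reporter for 6 h. Compounds were added at 10 µg/mL for 18 h. SEAP was read with Quanti-Blue substrate and expressed as fold change in NF-κB activity.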
For orientation: A reporter such as luciferase makes a cellular process visible.

Experiment [2] addresses T1, Toll-like receptor 9 (Mus musculus). Briefly: Antagonist activity at mouse TLR9 expressed in HEK293 cells assessed as inhibition of 5'-CTATCTGACGTTCTCTGT-3'-induced NF-kappaB activation by SEAP reporter gene assay. The method in brief:
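Mouse TLR9-HEK293 cells were transfected with a SEAP reporter for 6 h. They were then stimulated for 18 h with agonist (0.25 or 0.5 µg/mL) plus increasing antagonist concentrations or set agonist:antagonist ratios. Quanti-Blue read-out, reported as % NF-κB activity with agonist alone as 100%.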

For experiment [3] the target is unchanged. The experiment in a line: Antagonist activity at TLR9 in mouse J774 cells assessed as inhibition of 5'-TCTGACRTTCT-X-TCTTRCAGTCT-3'-induced NF-kappaB activation pretreated for 1 hr. The method in brief:
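J774 cells at 5×10^6 cells/well were preincubated with antagonist for 1 h. Agonist was then added: TLR9 agonist 1 µg/mL, an RNA-based TLR7/8 agonist, or LPS 100 ng/mL. Antagonist was used at 5–40 µg/mL or at the indicated agonist ratios. Nuclear extracts were taken 1 h after agonist and analysed by EMSA.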

Experiment [4] has the same target. The experiment in a line: Agonist activity at TLR9 in mouse J774 cells assessed as of NF-kappaB activation. The procedure, abridged:
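Murine J774 macrophages grown in DMEM with 10% FBS and plated at 5×10^6 cells/well. Nuclear extracts taken 1 h after agonist addition. NF-κB detected by EMSA on native polyacrylamide gels with autoradiography.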

Calls of active or inactive are those of the source. The calls are words filed in the database; no cut-off is given here.

For the compound `CO[C@@H]1[C@H](OP(=O)(S)OC[C@H]2O[C@@H](n3ccc(N)nc3=O)C[C@@H]2OP(=O)(S)OC[C@H]2O[C@@H](n3cc(C)c(=O)[nH]c3=O)C[C@@H]2OP(=O)(S)OC[C@H]2O[C@@H](n3ccc(N)nc3=O)C[C@@H]2OP(=O)(S)OC[C@H]2O[C@@H](n3cc(C)c(=O)[nH]c3=O)C[C@@H]2OP(=O)(S)OC[C@H]2O[C@@H](n3cnc4c(=O)[nH]c(N)nc43)C[C@@H]2OP(=O)(S)OC[C@H]2O[C@@H](n3cc(C)c(=O)[nH]c3=O)C[C@@H]2O)[C@@H](COP(=O)(S)O[C@H]2[C@@H](OC)[C@H](n3ccc(=O)[nH]c3=O)O[C@@H]2COP(=O)(S)O[C@H]2C[C@H](n3cnc4c(=O)[nH]c(N)nc43)O[C@@H]2COP(=O)(S)O[C@H]2C[C@H](n3ccc(N)nc3=O)O[C@@H]2COP(=O)(S)O[C@H]2C[C@H](n3cnc4c(N)ncnc43)O[C@@H]2COP(=O)(S)O[C@H]2C[C@H](n3cnc4c(=O)[nH]c(N)nc43)O[C@@H]2COP(=O)(S)O[C@H]2C[C@H](n3cc(C)c(=O)[nH]c3=O)O[C@@H]2COP(=O)(S)O[C@H]2C[C@H](n3ccc(N)nc3=O)O[C@@H]2COP(=O)(S)O[C@H]2C[C@H](n3cc(C)c(=O)[nH]c3=O)O[C@@H]2COP(=O)(S)O[C@H]2C[C@H](n3cnc4c(N)ncnc43)O[C@@H]2COP(=O)(S)O[C@H]2C[C@H](n3cc(C)c(=O)[nH]c3=O)O[C@@H]2COP(=O)(S)O[C@@H]2C[C@@H](n3ccc(N)nc3=O)O[C@H]2CO)O[C@H]1n1ccc(=O)[nH]c1=O` (some centres not stated), in experiment [1], the result was Active.
Turning to `Cc1cn([C@H]2C[C@H](OP(=O)(S)OC[C@H]3O[C@@H](n4ccc(N)nc4=O)C[C@@H]3OP(=O)(S)OC[C@H]3O[C@@H](n4cc(C)c(=O)[nH]c4=O)C[C@@H]3OP(=O)(S)OC[C@H]3O[C@@H](n4cnc5c(=O)[nH]c(N)nc54)C[C@@H]3OP(=O)(S)OC[C@H]3O[C@@H](n4cc(C)c(=O)[nH]c4=O)C[C@@H]3O)[C@@H](COP(=O)(S)O[C@H]3C[C@H](n4ccc(N)nc4=O)O[C@@H]3COP(=O)(S)O[C@H]3C[C@H](n4cc(C)c(=O)[nH]c4=O)O[C@@H]3COP(=O)(S)O[C@H]3C[C@H](n4cc(C)c(=O)[nH]c4=O)O[C@@H]3COP(=O)(S)O[C@H]3C[C@H](n4cnc5c(=O)[nH]c(N)nc54)O[C@@H]3COP(=O)(S)O[C@H]3C[C@H](n4ccc(N)nc4=O)O[C@@H]3COP(=O)(S)O[C@H]3C[C@H](n4cc(C)c(=O)[nH]c4=O)O[C@@H]3COP(=O)(S)O[C@H]3C[C@H](n4cnc5c(=O)[nH]c(N)nc54)O[C@@H]3COP(=O)(S)O[C@H]3C[C@H](n4cc(C)c(=O)[nH]c4=O)O[C@@H]3COP(=O)(S)O[C@H]3C[C@H](n4ccc(N)nc4=O)O[C@@H]3COP(=O)(S)O[C@H]3C[C@H](n4cc(C)c(=O)[nH]c4=O)O[C@@H]3COP(=O)(S)O[C@H]3C[C@H](n4cnc5c(N)ncnc54)O[C@@H]3COP(=O)(S)O[C@H]3C[C@H](n4cc(C)c(=O)[nH]c4=O)O[C@@H]3COP(=O)(S)O[C@@H]3C[C@@H](n4ccc(N)nc4=O)O[C@H]3CO)O2)c(=O)[nH]c1=O` (some centres not stated), the result in experiment [1] was Active.
With `Cc1cn([C@@H]2O[C@H](COP(=O)(S)O[C@H]3C[C@H](n4ccc(N)nc4=O)O[C@@H]3COP(=O)(S)O[C@H]3C[C@H](n4cc(C)c(=O)[nH]c4=O)O[C@@H]3COP(=O)(S)O[C@H]3C[C@H](n4ccc(N)nc4=O)O[C@@H]3COP(=O)(S)O[C@H]3C[C@H](n4cc(C)c(=O)[nH]c4=O)O[C@@H]3COP(=O)(S)O[C@H]3C[C@H](n4cc(C)c(=O)[nH]c4=O)O[C@@H]3COP(=O)(S)O[C@H]3C[C@H](n4cnc5c(=O)[nH]c(N)nc54)O[C@@H]3COP(=O)(S)O[C@H]3C[C@H](n4ccc(N)nc4=O)O[C@@H]3COP(=O)(S)O[C@H]3C[C@H](n4cnc5c(N)ncnc54)O[C@@H]3COP(=O)(S)O[C@H]3C[C@H](n4cnc5c(=O)[nH]c(N)nc54)O[C@@H]3COP(=O)(S)O[C@H]3C[C@H](n4cc(C)c(=O)[nH]c4=O)O[C@@H]3COP(=O)(S)O[C@H]3C[C@H](n4ccc(N)nc4=O)O[C@@H]3COP(=O)(S)O[C@H]3C[C@H](n4cc(C)c(=O)[nH]c4=O)O[C@@H]3COP(=O)(S)O[C@H]3C[C@H](n4cnc5c(N)ncnc54)O[C@@H]3COP(=O)(S)O[C@H]3C[C@H](n4cc(C)c(=O)[nH]c4=O)O[C@@H]3COP(=O)(S)O[C@@H]3C[C@@H](n4ccc(N)nc4=O)O[C@H]3CO)[C@@H](OP(=O)(S)OC[C@H]3O[C@@H](n4cnc5c(=O)[nH]c(N)nc54)C[C@@H]3OP(=O)(S)OC[C@H]3O[C@@H](n4cc(C)c(=O)[nH]c4=O)C[C@@H]3O)[C@H]2O)c(=O)[nH]c1=O` (some centres not stated), the outcome in experiment [1] was Active. Moreover, the result in experiment [2] was inactive.
With `CO[C@@H]1[C@H](OP(=O)(S)OC[C@H]2O[C@@H](n3ccc(N)nc3=O)C[C@@H]2OP(=O)(S)OC[C@H]2O[C@@H](n3ccc(N)nc3=O)C[C@@H]2OP(=O)(S)OC[C@H]2O[C@@H](n3cc(C)c(=O)[nH]c3=O)C[C@@H]2OP(=O)(S)OC[C@H]2O[C@@H](n3cc(C)c(=O)[nH]c3=O)C[C@@H]2OP(=O)(S)OC[C@H]2O[C@@H](n3ccc(N)nc3=O)C[C@@H]2OP(=O)(S)OC[C@H]2O[C@@H](n3cc(C)c(=O)[nH]c3=O)C[C@@H]2OP(=O)(S)OC[C@H]2O[C@@H](n3ccc(N)nc3=O)C[C@@H]2OP(=O)(S)OC[C@H]2O[C@@H](n3cc(C)c(=O)[nH]c3=O)C[C@@H]2OP(=O)(S)OC[C@H]2O[C@@H](n3cnc4c(=O)[nH]c(N)nc43)C[C@@H]2OP(=O)(S)OC[C@H]2O[C@@H](n3cc(C)c(=O)[nH]c3=O)C[C@@H]2O)[C@@H](COP(=O)(S)O[C@H]2[C@@H](OC)[C@H](n3cnc4c(=O)[nH]c(N)nc43)O[C@@H]2COP(=O)(S)O[C@H]2C[C@H](n3cc(C)c(=O)[nH]c3=O)O[C@@H]2COP(=O)(S)O[C@H]2C[C@H](n3ccc(N)nc3=O)O[C@@H]2COP(=O)(S)O[C@H]2C[C@H](n3cc(C)c(=O)[nH]c3=O)O[C@@H]2COP(=O)(S)O[C@H]2C[C@H](n3cnc4c(N)ncnc43)O[C@@H]2COP(=O)(S)O[C@H]2C[C@H](n3cc(C)c(=O)[nH]c3=O)O[C@@H]2COP(=O)(S)O[C@@H]2C[C@@H](n3ccc(N)nc3=O)O[C@H]2CO)O[C@H]1n1cnc2c(N)ncnc21` (some centres not stated), the outcome in experiment [1], in experiment [3] and in experiment [4] was inactive.

The record behind these values is ChEMBL document CHEMBL1140884, “Oligodeoxyribonucleotide-based antagonists for Toll-like receptors 7 and 9” (2009).
